Rows were chosen to be rich in hits. Some 2.3% of all compounds tested hit in one or more screens of this group.
TRPC4 block: TRPC4 (mouse) channel inhibition | Q9QUQ5 | HEK293 TRPC4beta/mu-opioid, DAMGO-evoked Fluo4 calcium flux; hits give low values | B-score at 10 µM | 300,000 compounds, 0.39% hits | AID 2247;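 active = B-score over 3 SD under the library average, no early fluorescence shift, positive overall ratio signal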
Target sequence (Q9QUQ5 whole entry, looked up): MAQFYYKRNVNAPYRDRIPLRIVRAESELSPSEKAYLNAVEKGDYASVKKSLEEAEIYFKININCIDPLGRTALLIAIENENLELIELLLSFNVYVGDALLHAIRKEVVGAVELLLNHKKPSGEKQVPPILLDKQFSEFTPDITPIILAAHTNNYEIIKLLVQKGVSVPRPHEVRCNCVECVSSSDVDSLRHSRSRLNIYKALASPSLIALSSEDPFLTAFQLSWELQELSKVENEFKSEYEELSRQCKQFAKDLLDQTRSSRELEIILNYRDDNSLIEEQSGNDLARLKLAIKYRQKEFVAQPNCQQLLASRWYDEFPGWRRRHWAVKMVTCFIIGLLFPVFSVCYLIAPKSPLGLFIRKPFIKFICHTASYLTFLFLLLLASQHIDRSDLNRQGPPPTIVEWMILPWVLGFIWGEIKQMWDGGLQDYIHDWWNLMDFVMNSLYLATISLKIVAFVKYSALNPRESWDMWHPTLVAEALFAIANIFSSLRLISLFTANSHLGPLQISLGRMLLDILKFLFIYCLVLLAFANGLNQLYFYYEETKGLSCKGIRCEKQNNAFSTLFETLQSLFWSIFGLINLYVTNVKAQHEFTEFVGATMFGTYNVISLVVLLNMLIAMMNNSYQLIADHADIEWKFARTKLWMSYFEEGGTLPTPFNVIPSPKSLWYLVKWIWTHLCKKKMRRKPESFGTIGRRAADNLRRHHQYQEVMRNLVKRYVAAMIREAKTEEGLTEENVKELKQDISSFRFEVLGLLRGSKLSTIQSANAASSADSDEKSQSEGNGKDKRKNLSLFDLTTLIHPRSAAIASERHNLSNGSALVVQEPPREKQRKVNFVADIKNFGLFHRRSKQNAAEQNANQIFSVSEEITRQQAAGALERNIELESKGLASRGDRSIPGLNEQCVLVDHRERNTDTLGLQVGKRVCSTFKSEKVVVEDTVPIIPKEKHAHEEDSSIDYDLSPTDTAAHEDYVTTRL
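test system = HEK293 cells with stable TRPC4beta plus mu-opioid receptor expression | detection = Fluo4 Ca2+ flux fluorescence | read-out = integrated fluorescence ratio relative to baseline, converted to per-well B score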
TRPC4 agonist: TRPC4 (mouse) channel activation. AID 2237. Q9QUQ5. HEK293 TRPC4beta/mu-opioid, Fluo4 calcium fluorescence; hits give high values. B-score at 10 µM. 310,000 compounds, 0.49% hits;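 active = B-score above 5 SD of library B-scores, and initial fluorescence ratio not above library mean plus 5 SD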;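 also: positive B-score marks a calcium rise read as TRPC4 activation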
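System – HEK293 cells stably co-expressing mouse TRPC4beta and mu-opioid receptor · Signal – Fluo4 calcium-sensitive dye fluorescence, kinetic, 1 Hz baseline · Benchmarks – buffer (low) and maximal DAMGO (high) · Read-out – B score of integrated fluorescence ratio per well · Incubation – dye loading 45 min room temperature, 110 s kinetic read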
TRPC6 act: activates the mouse TRPC6 cation channel. 310,000 compounds, 0.13% hits. Q61143. AID 2550. B-score at 10 µM. HEK293-TRPC6 membrane potential dye fluorescence; hits give high values;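 active = B-score of the integrated fluorescence ratio above library mean plus 3 SD, and starting fluorescence ratio within library mean plus 5 SD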;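 also: higher score means more depolarization so channel activation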
TRPC6 inh: blocks the mouse TRPC6 cation channel; B-score at 10 µM; Q61143; HEK293-TRPC6, membrane potential dye, ACh-evoked depolarization; hits give low values; 310,000 compounds, 1.1% hits;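 active = B-score under library mean minus 3 SD, initial fluorescence not abnormally high, positive integrated signal ratio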;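 also: B-score derived from integrated fluorescence ratio over the kinetic read; more negative B-score means stronger inhibition of depolarization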
TRPC4 potent: TRPC4 (mouse) allosteric potentiation; Q9QUQ5; HEK293 TRPC4beta/mu-opioid, DAMGO EC20, Fluo-4 Ca2+ flux; hits give high values; B-score at 10 µM; 310,000 compounds, 0.42% hits; AID 2227;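 active = B-score of calcium response area above 5 SD of library B-scores, with initial fluorescence ratio within 5 SD of library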;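 also: B-score of integrated fluorescence ratio over time as area under calcium response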
TRPC4 spec 2: second selectivity test of TRPC6 inhibitors: effect on mouse TRPC4 | shares compounds with TRPC6 inh | HEK293 TRPC4/MOR, membrane potential dye fluorescence; channel activated by saturating DAMGO dose | inhibition, % at 10 µM | 920 compounds, 42% hits | AID 2776;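 active = compounds whose fluorescence signal differed from control wells by over 3 SD, either direction, in both duplicate plates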
TRPC4 spec: selectivity of TRPC6 inhibitors: effect on mouse TRPC4; shares compounds with TRPC6 inh; HEK293 TRPC4/mu-opioid, membrane potential fluorescence; activity change, negative = inhibition, % at 10 µM; 920 compounds, 61% hits; AID 2777;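 active = rise or fall in signal beyond 3 SD of buffer-only wells in both replicate plates, either sign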;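 also: integrated kinetic ratio of fluorescence range over baseline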
HEK293 MPD ctr 2-1: second counter-screen for TRPC6 inhibitors: parental HEK293 cells. 920 compounds, 31% hits. signal change vs control, % at 10 µM. shares compounds with TRPC6 inh. parental HEK293 membrane potential dye fluorescence; maximal acetylcholine challenge after compound addition. AID 2779;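 active = membrane potential signal moving either way by over 3 SD of the maximum-effect control, in both duplicate plates, meaning non-specific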
HEK293 MPD ctr-1: parental HEK293 nonspecific activity of TRPC6 inhibitors; membrane potential signal change, % at 10 µM; parental HEK293 membrane potential dye fluorescence; shares compounds with TRPC6 inh; 920 compounds, 60% hits;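 active = membrane potential signal shifting up or down by more than 3 SD of buffer-only wells, on both duplicate plates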
HEK293 MPD ctr-2: checks TRPC6 modulator effects in parental HEK293 cells | shares compounds with TRPC6 inh | membrane potential dye fluorescence | membrane potential signal change, % at 10 µM | 2,400 compounds, 51% hits | AID 488924;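 active = membrane potential signal moves up or down beyond 5 SD from buffer-only wells, on both duplicate plates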
HEK293 MPD ctr 2-2: second counter-screen for TRPC6 modulators: effect in parental HEK293 cells | shares compounds with TRPC6 inh | membrane potential dye fluorescence; after compound, maximal acetylcholine stimulation | inhibition, % at 10 µM | 2,400 compounds, 14% hits;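 active = membrane potential signal drops by more than 5 SD from the mean control signal, in both duplicate plates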;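 also: plate controls were acetylcholine ECmax control wells for no effect and buffer only wells for full effect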
TRPC4 ctr mod: tests whether TRPC6 modulators also affect mouse TRPC4; shares compounds with TRPC6 inh; HEK293 TRPC4/mu-opioid, membrane potential fluorescence; percent change from control (negative = decrease, positive = increase), % at 10 µM; 2,400 compounds, 69% hits; AID 488927;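 active = membrane potential signal moved up or down beyond 5 SD of buffer control wells, in both duplicate plates, actives on both sides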;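 also: plate controls were assay buffer wells for no effect and DAMGO maximal-effect wells for full effect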
TRPC4 ctr inh 2: mouse TRPC4 off-target activity of TRPC6 modulators, second screen. shares compounds with TRPC6 inh. HEK293 TRPC4/mu-opioid, membrane potential dye fluorescence; stimulated with maximal-effect DAMGO. inhibition, % at 10 µM. 2,400 compounds, 55% hits;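 active = drop in membrane potential signal beyond 5 SD of the control wells in both duplicate plates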;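 also: TRPC4 counter screen for TRPC6 hits run under conditions tuned for TRPC6 not TRPC4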
TRPC6 inh conf: mouse TRPC6 inhibitor confirmation; inhibition, % at 10 µM; 3,300 compounds, 43% hits; HEK293-TRPC6, membrane potential dye, ACh-evoked depolarization; shares compounds with TRPC6 inh;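 active = fluorescence ratio falls more than 5 SD below the full-stimulation control mean, in both duplicate runs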;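 also: integrated fluorescence ratio of peak minus minimum over baseline after agonist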
TRPC6 act confirm: confirmation of mouse TRPC6 activators. shares compounds with TRPC6 inh. HEK293-TRPC6 membrane potential dye fluorescence, FDSS. activation, % at 10 µM. 2,800 compounds, 11% hits;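 active = ratio signal rise beyond 5 SD above unstimulated control wells' mean, seen in both duplicate runs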;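 also: plate controls were buffer EC0 wells for no effect and acetylcholine ECmax response for full effect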
* marks the source's active call; other numbers are inactive results; i = inactive; · = no result shown.

SMILES	TRPC4 block	TRPC4 agonist	TRPC6 act	TRPC6 inh	TRPC4 potent	HEK293 MPD ctr-2	HEK293 MPD ctr 2-2	TRPC4 ctr mod	TRPC4 ctr inh 2	TRPC6 inh conf	TRPC6 act confirm	others
CCOc1ccccc1NC(=O)C(NCC1CCCCC1)c1ccccc1 (stereo unspecified)	i	i	i	i	i	·	·	·	·	·	·
Cc1ccc(NCc2nnc(SCCN3CCCCC3)n2CC2CCCO2)c(C)c1 (stereo unspecified)	i	i	i	-5.7*	i	i	i	16%*	35%*	41%*	i
COc1ccc(C(=O)C2CCCN(Cc3cc(C)c(O)c(C)c3)C2)c(OC)c1 (stereo unspecified)	i	i	i	i	i	·	·	·	·	·	·
O=c1cc(-c2ccccc2)c2cc(Cl)c(O)c(CN3CCOCC3)c2o1	i	i	i	i	i	·	·	·	·	·	·
COc1ccc(OC)c(C(=O)Nc2ccc3[nH]ccc3c2)c1	i	i	i	i	i	·	·	·	·	·	·
CCOC(=O)c1cn(CC2CC2)c2cc(F)c(F)cc2c1=O	i	i	i	-5.4*	i	-276%*	i	-48%*	59%*	53%*	i
CSCCC(NS(=O)(=O)/C=C/c1ccccc1)C(=O)O (stereo unspecified)	i	i	i	i	i	·	·	·	·	·	·
CCCCNC(=O)N1CCc2[nH]c3ccccc3c2C1	i	i	i	-6.1*	i	i	i	i	i	72%*	·
CC(=O)Nc1ccc(C(=O)OCCC(C)C)cc1	i	i	i	-6.8*	i	·	·	·	·	i	i	TRPC4 spec 2=i;TRPC4 spec=i;HEK293 MPD ctr 2-1=i;HEK293 MPD ctr-1=i
COc1cccc(-c2cccc(NC(=O)C3CCN(Cc4ccc(C)o4)CC3)c2)c1	i	i	i	-5.3*	i	128%*	i	18%*	44%*	i	·
COc1ccccc1-n1c(CNC(=O)c2ccc(S(=O)(=O)N3CCCCC3)cc2)n[nH]c1=S	i	i	i	i	i	·	·	·	·	·	·
C(#Cc1ccccc1)C[N+]1(CC#Cc2cccc3ccccc23)CCOCC1	i	i	i	-5*	i	-78%*	i	-16%*	i	i	i
CCN1CCN(c2cc(C)c3cc(NC(=O)c4cccs4)ccc3n2)CC1	i	i	i	-5.3*	i	i	i	i	i	i	i
COC(=O)C1=NN(C(=O)c2ccccc2)C(O)(c2ccc([N+](=O)[O-])cc2)C1 (stereo unspecified)	i	i	i	i	i	·	·	·	·	·	·
CCOC(=O)C1CCN(C(=O)c2ccccc2Oc2ccccc2)CC1	i	i	i	i	i	·	·	·	·	·	·
CCN1CCN(C(c2ccccn2)c2c(NC(=O)c3ccccc3)sc(C)c2C)CC1 (stereo unspecified)	i	i	i	i	i	·	·	·	·	·	·
CCN1C(=O)/C(=C/C=C2\C=CN(CC)c3ccccc32)SC1=S	i	i	i	-6.1*	i	i	i	-27%*	80%*	i	i
CCCC(C)C(=O)Nc1nc(C)c(-c2csc(Nc3ccc(Cl)cc3)n2)s1 (stereo unspecified)	i	i	i	-6*	i	i	i	i	i	i	i
COc1ccc(NC(=S)N2CCN(S(=O)(=O)c3ccc(F)cc3)CC2)cc1	i	i	i	i	i	·	·	·	·	·	·
C#CC[N+](C)(C)CCCCCCCCCCCC	i	i	i	-5.1*	i	i	i	19%*	45%*	60%*	·
COCCNC(=S)N(CCc1c(C)[nH]c2ccccc12)Cc1ccco1	i	i	i	i	i	·	·	·	·	·	·
CCOc1ccccc1C(=O)Nc1cccc2cccnc12	i	i	i	i	i	·	·	·	·	·	·
Oc1ccccc1-c1cc(C(F)(F)C(F)F)[nH]n1	i	i	i	i	i	·	·	·	·	·	·
CN1CCN(CC(=O)Nc2cc(N(C)C)nc3ccccc23)CC1	i	i	i	-6.8*	i	-154%*	i	-26%*	44%*	i	i
CCOC(=O)N1CCN(C(=O)Nc2cccc3ccccc23)CC1	i	i	i	i	i	·	·	·	·	·	·

Screening results deposited in PubChem by Johns Hopkins Ion Channel Center.
